For 24 compounds, inhibition results are on record in ChEMBL document CHEMBL1126763, “Nonpeptide angiotensin II receptor antagonists. Synthesis and biological activity of potential prodrugs of benzimidazole-7-carboxylic acids” (J Med Chem, 1993).

Format in all cases: functional, organism-based
Holding throughout (set-up): dose 0.1 mg/kg

The target of assay [1] is T1, Angiotensin II receptor (Rattus norvegicus) (UniProt P29089+P25095+P35351). Put plainly: Inhibitory activity on AII (100 ng/kg iv)-induced pressor response after administration at 0.1 mg/kg po in conscious male Sprague-Dawley rats at 2 h. A digest of the protocol: (§1)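 Conscious male Sprague-Dawley rats received test compounds orally at 0.1 mg/kg. AII (100 ng/kg iv) was given as a pressor challenge at each time point after dosing, and percent inhibition of the pressor response was recorded. Experiments were run in duplicate (n = 2); parent drug and one ester used n = 3. Inhibition may vary by less than 30%.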

In assay [2] the target is T1, Angiotensin II receptor (Rattus norvegicus). Put plainly: Inhibitory activity on AII (100 ng/kg iv)-induced pressor response after administration at 0.1 mg/kg po in conscious male Sprague-Dawley rats at 3 h. A digest of the protocol: as §1
Assay [3] has the same target. As to the kind of experiment: Inhibitory activity on AII (100 ng/kg iv)-induced pressor response after administration at 0.1 mg/kg po in conscious male Sprague-Dawley rats at 7 h. A digest of the protocol: as §1
The target is the same in assay [4]. Put plainly: Inhibitory activity on AII (100 ng/kg iv)-induced pressor response at 0.1 mg/kg po in conscious male Sprague-Dawley rats at 1 h. A digest of the protocol: as §1
Assay [5] has the same target. As to the kind of experiment: Inhibitory effect on AII (100 ng/kg iv)-induced pressor response after administration at 0.1 mg/kg po in conscious male Sprague-Dawley rats at 0.5 h. The gist of the method: as §1
The target is the same in assay [6]. As to the kind of experiment: Inhibitory activity on AII (100 ng/kg iv)-induced pressor response after administration at 0.1 mg/kg po in conscious male Sprague-Dawley rats at 24 h. A digest of the protocol: as §1
The target is the same in assay [7]. As to the kind of experiment: Inhibitory activity on AII (100 ng/kg iv)-induced pressor response after administration at 0.1 mg/kg po in conscious male Sprague-Dawley rats at 5 h. The gist of the method:
as §1

Each structure is given as a SMILES string.

As usually defined, the inhibition is the change of the read-out against control, counted positive when it falls. Take `CCCC(=O)OCOC(=O)c1cccc2nc(OCC)n(Cc3ccc(-c4ccccc4-c4nn[nH]n4)cc3)c12`: the inhibition in assay [1] turned out to be 78%; in assay [2], 67%; in assay [3] it was 48%; in assay [4], 84%; in assay [5], 100%; in assay [6] it was 6%. In addition, the inhibition in assay [7] stood at 54%.

Take `CCCCc1nc2cccc(C(=O)OCc3oc(=O)oc3C)c2n1Cc1ccc(-c2ccccc2-c2nn[nH]n2)cc1`: the inhibition in assay [1] is 81%; in assay [2] it was 88%; in assay [3], 77%; in assay [4] it was 63%; in assay [5] it was 32%; in assay [6] it was 55%. For the same compound, the inhibition in assay [7] is 75%.

Take `CCOC(=O)OC(C)OC(=O)c1cccc2nc(OCC)n(Cc3ccc(-c4ccccc4-c4nn[nH]n4)cc3)c12` (stereo unspecified): the inhibition in assay [1] was 95%; in assay [2] it was 89%; in assay [3], 71%; in assay [4] it was 87%; in assay [5], 74%; in assay [6], 7%. In addition, the inhibition in assay [7] was found to be 81%.

With `CCOc1nc2cccc(C(=O)OCOC(=O)C(C)C)c2n1Cc1ccc(-c2ccccc2-c2nn[nH]n2)cc1`, the inhibition in assay [1] was found to be 56%; in assay [2], 52%; in assay [3], 20%; in assay [4], 40%; in assay [5] it was 80%; in assay [6], 6%. In addition, the inhibition in assay [7] stood at 44%.

`CCCCc1nc2cccc(C(=O)OC(C)OC(=O)OCC)c2n1Cc1ccc(-c2ccccc2-c2nn[nH]n2)cc1` (stereo unspecified): the inhibition in assay [1] is 84%; in assay [2] it was 89%; in assay [3] it was 75%; in assay [4], 89%; in assay [5], 64%; in assay [6], 61%. For the same compound, the inhibition in assay [7] was 81%.

Consider `CCCCc1nc2cccc(C(=O)OCc3ccncc3)c2n1Cc1ccc(-c2ccccc2-c2nn[nH]n2)cc1`, for which the inhibition in assay [1] was 18%; in assay [2] it was 16%; in assay [3], 8%; in assay [4], 16%; in assay [5], 4%; in assay [7] it was 18%.

For the compound `CCOc1nc2cccc(C(=O)OCOC(=O)OC3CCCCC3)c2n1Cc1ccc(-c2ccccc2-c2nn[nH]n2)cc1`, the inhibition in assay [1] is 4%; in assay [2], 15%; in assay [3], 54%; in assay [4], -3%; in assay [5], 1%; in assay [6] it was 11%. In assay [7], the inhibition was found to be 53%.

In the case of `CCOc1nc2cccc(C(=O)O)c2n1Cc1ccc(-c2ccccc2-c2nnn[nH]2)cc1`, the inhibition in assay [1] amounted to 51%; in assay [2], 67%; in assay [4] it was 24%; in assay [5], 7%; in assay [6], 43%; in assay [7], 85%.

Turning to `CCOc1nc2cccc(C(=O)OCc3oc(=O)oc3C)c2n1Cc1ccc(-c2ccccc2-c2nn[nH]n2)cc1`, the inhibition in assay [1] was 87%; in assay [2], 85%; in assay [3] it was 44%; in assay [4] it was 83%; in assay [5] it was 49%; in assay [6], 6%. For the same compound, the inhibition in assay [7] is 70%.

Turning to `CCOc1nc2cccc(C(=O)OCOC(=O)/C=C/c3ccccc3)c2n1Cc1ccc(-c2ccccc2-c2nn[nH]n2)cc1`, the inhibition in assay [1] is 80%; in assay [2], 80%; in assay [3] it was 64%; in assay [4], 36%; in assay [5], -3%; in assay [6], 3%. In addition, the inhibition in assay [7] turned out to be 61%.

Take `CCOc1nc2cccc(C(=O)OC(C)OC(=O)OC3CCC3)c2n1Cc1ccc(-c2ccccc2-c2nn[nH]n2)cc1` (stereo unspecified): the inhibition in assay [1] stood at 86%; in assay [2], 83%; in assay [3], 60%; in assay [4] it was 77%; in assay [5], 35%; in assay [6] it was 25%. Further, the inhibition in assay [7] stood at 79%.

As for `CCOc1nc2cccc(C(=O)OCOC(=O)C3CCCCC3)c2n1Cc1ccc(-c2ccccc2-c2nn[nH]n2)cc1`, the inhibition in assay [1] is 76%; in assay [2], 85%; in assay [3], 80%; in assay [4], 5%; in assay [5], 0%; in assay [6], 14%. Besides, in assay [7], the inhibition was determined as 89%.

For `CCOc1nc2cccc(C(=O)OCOC(=O)C3CCCC3)c2n1Cc1ccc(-c2ccccc2-c2nn[nH]n2)cc1`, the inhibition worked out at 61% in assay [1]; 65% in assay [2]; 54% in assay [3]; 31% in assay [4]; 7% in assay [5]; 9% in assay [6]. The inhibition in assay [7] came to 62%.

Take `CCCCc1nc2cccc(C(=O)OC(C)OC(=O)OC3CCCCC3)c2n1Cc1ccc(-c2ccccc2-c2nn[nH]n2)cc1` (stereo unspecified): the inhibition was found to be 84% in assay [1]; 81% in assay [2]; 79% in assay [3]; 85% in assay [4]; 58% in assay [5]; 47% in assay [6]. Moreover, the inhibition in assay [7] was found to be 78%.

On to `CCOc1nc2cccc(C(=O)OCOC(=O)CC)c2n1Cc1ccc(-c2ccccc2-c2nn[nH]n2)cc1`, for which the inhibition in assay [1] was 60%; in assay [2] it was 60%; in assay [3], 31%; in assay [4], 76%; in assay [5], 76%; in assay [6] it was -4%. In addition, in assay [7], the inhibition came to 38%.

In the case of `CCOc1nc2cccc(C(=O)OCOC(C)=O)c2n1Cc1ccc(-c2ccccc2-c2nn[nH]n2)cc1`, the inhibition in assay [1] stood at 79%; in assay [2], 78%; in assay [3], 59%; in assay [4] it was 84%; in assay [5], 66%; in assay [6], 23%. In addition, the inhibition in assay [7] came to 72%.

In the case of `CCOc1nc2cccc(C(=O)OCOC(=O)c3ccccc3)c2n1Cc1ccc(-c2ccccc2-c2nn[nH]n2)cc1`, the inhibition in assay [1] is 23%; in assay [2], 56%; in assay [3] it was 76%; in assay [4], -2%; in assay [5] it was -4%; in assay [6], 6%. Besides, the inhibition in assay [7] amounted to 67%.

As to `CCOc1nc2cccc(C(=O)OC(C)OC(=O)OC(CC)CC)c2n1Cc1ccc(-c2ccccc2-c2nn[nH]n2)cc1` (stereo unspecified), the inhibition in assay [1] was 86%; in assay [2], 84%; in assay [3], 53%; in assay [4] it was 72%; in assay [5], 16%; in assay [6] it was 13%. Also, the inhibition in assay [7] was 63%.

`CCOc1nc2cccc(C(=O)OC(C)OC(=O)OC3CCCCC3)c2n1Cc1ccc(-c2ccccc2-c2nn[nH]n2)cc1` (stereo unspecified): the inhibition was 80% in assay [1]; 87% in assay [2]; 75% in assay [3]; 76% in assay [4]; 38% in assay [5]; 36% in assay [6]. Besides, the inhibition in assay [7] is 82%.

As to `CCOc1nc2cccc(C(=O)OC(C)OC(=O)OC(C)C)c2n1Cc1ccc(-c2ccccc2-c2nn[nH]n2)cc1` (stereo unspecified), the inhibition was found to be 84% in assay [1]; 79% in assay [2]; 67% in assay [3]; 91% in assay [4]; 70% in assay [5]; 12% in assay [6]. In addition, in assay [7], the inhibition turned out to be 80%.

For the compound `CCOc1nc2cccc(C(=O)OCOC(=O)OCC3CC3)c2n1Cc1ccc(-c2ccccc2-c2nn[nH]n2)cc1`, the inhibition in assay [1] was found to be 57%; in assay [2], 58%; in assay [3], 30%; in assay [4], 49%; in assay [5] it was 10%; in assay [6], 22%. For the same compound, in assay [7], the inhibition is 44%.

Take `CCOc1nc2cccc(C(=O)OCOC(=O)OC(C)C)c2n1Cc1ccc(-c2ccccc2-c2nn[nH]n2)cc1`: the inhibition in assay [1] came out at 79%; in assay [2] it was 72%; in assay [3], 57%; in assay [4], 55%; in assay [5], 23%; in assay [6] it was 28%. Moreover, the inhibition in assay [7] was 68%.

With `CCOc1nc2cccc(C(=O)OCOC(=O)OC3CCCC3)c2n1Cc1ccc(-c2ccccc2-c2nn[nH]n2)cc1`, the inhibition worked out at 55% in assay [1]; 68% in assay [2]; 64% in assay [3]; 14% in assay [4]; 5% in assay [5]; 14% in assay [6]. The inhibition in assay [7] was 77%.

As for `CCCCc1nc(Cl)c(CO)n1Cc1ccc(-c2ccccc2-c2nnn[nH]2)cc1`, the inhibition in assay [1] turned out to be 12%; in assay [2], 21%; in assay [3] it was 34%; in assay [4], 1%; in assay [5], 5%; in assay [6], 17%. For the same compound, the inhibition in assay [7] came out at 35%.
